The source of these data is ChEMBL document CHEMBL1137761, “Synthesis and activity evaluation of phenylurea derivatives as potent antitumor agents” (Bioorg Med Chem, 2009).

In assay [1] the test system is CCRF-CEM. Nature of the assay: Cell cycle arrest in human CEM cells assessed as accumulation at G2/M phase at 10 uM after 18 hrs by flow cytometry. Type of assay: functional. As to conditions: in the assay text read “6.4 uM” for “10 uM”. The essentials: (§1)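 CEM cells grown in RPMI-1640 with 10% heat-inactivated FCS at 37 °C, 5% CO2, exposed to compound for 18 h at 37 °C. Fixed in 70% ethanol 18 h at 4 °C, RNase A (50 µg/ml) 0.5 h at 37 °C, then propidium iodide (final 50 µg/ml) 0.5 h at 4 °C. Flow cytometry on 10^4 cells per sample gave phase distribution.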
Background: In flow cytometry, cells or beads pass a laser one at a time.

Assay [2] concerns CCRF-CEM. Nature of the assay: Induction of apoptosis in human CEM cells at 10 uM after 18 hrs by flow cytometry. Type of assay: functional. As to conditions: in the assay text read “6.4 uM” for “10 uM”. A digest of the protocol:
(§2)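 CEM cells exposed 18 h at 37 °C, then ethanol-fixed, RNase-treated and stained with propidium iodide (final 50 µg/ml). Flow cytometry on 10^4 cells per sample. Dead cells were scored as the population left of the G1/G0 peak, reflecting DNA degradation, and reported as percent.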

The species entered for assay [3] is Bos taurus. Nature of the assay: Inhibition of calf brain beta-tubulin polymerization at 6.4 uM after 30 mins by spectrophotometry. The essentials:
(§3)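 Calf brain tubulin (100 µL at 1 mg/ml) was mixed with 400 µL buffer: 0.1 M MES, 1 mM EGTA, 0.5 mM MgCl2, 0.1 mM EDTA, 2.5 M glycerol. Compound or solvent control was added, then GTP to a final 1 mM. OD340 was read at 0 min (baseline) and at 30 min, with assembly at room temperature.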

Assay [4] deals with CCRF-CEM. Nature of the assay: Cytotoxicity against human CEM cells after 24 hrs by MTT assay. The format is functional, cell-based. A digest of the protocol: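 CEM cells treated at a range of concentrations for 24 h. Cell death measured by MTT.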
On the technique in general: Formazan colour is commonly taken as a measure of viable cells.

The test system of assay [5] is CCRF-CEM. Nature of the assay: Cytotoxicity against human CEM cells after 72 hrs by MTT assay. Type of assay: functional, cell-based. The essentials: (§4)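 Cells kept in RPMI-1640 with 10% heat-inactivated FCS plus penicillin/streptomycin at 37 °C, 5% CO2. Seeded at 1 × 10^5 cells per well and treated at 0.001–100 µM for 72 h at 37 °C. Viability read by MTT. IC50 was the concentration killing 50% relative to untreated controls, by non-linear regression. Duplicate wells, three independent experiments.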

Assay [6] has as its system Daudi. Nature of the assay: Cytotoxicity against human Daudi cells after 72 hrs by MTT assay. The format is functional, cell-based. The essentials: as §4
The test system of assay [7] is MCF7. Nature of the assay: Cytotoxicity against human MCF7 cells after 72 hrs by MTT assay. The format is functional, cell-based. The conditions noted are these: MCF7, 72 h. The essentials:
as §4

Assay [8] has as its system Bel-7402. The assay is described as follows: Cytotoxicity against human Bel7402 cells after 72 hrs by MTT assay. The format is functional, cell-based. The conditions noted are these: Bel-7402, 72 h. A digest of the protocol:
as §4

The subject of assay [9] is DU-145. Nature of the assay: Cytotoxicity against human DU145 cells after 72 hrs by MTT assay. Type of assay: functional, cell-based. As to conditions: DU-145, 72 h. A digest of the protocol:
as §4

Assay [10] concerns PC-3. Nature of the assay: Cytotoxicity against human PC3 cells after 72 hrs by MTT assay. The format is functional, cell-based. As to conditions: PC-3, 72 h. A digest of the protocol: as §4
The nature of assay [11]: Cytotoxicity against human DND1A cells after 72 hrs by MTT assay. The format is functional, cell-based. A digest of the protocol:
as §4

Assay [12] has as its system LoVo. Nature of the assay: Cytotoxicity against human LoVo cells after 72 hrs by MTT assay. Type of assay: functional, cell-based. A digest of the protocol: as §4
Assay [13] relates to MIA PaCa-2. The assay is described as follows: Cytotoxicity against human MIAPaCa2 cells after 72 hrs by MTT assay. As to conditions: MIA PaCa-2, 72 h. Type of assay: functional, cell-based. A digest of the protocol: as §4
The subject of assay [14] is CCRF-CEM. Nature of the assay: Cell cycle arrest in human CEM cells assessed as accumulation at G0/G1 phase at 10 uM after 18 hrs by flow cytometry. Type of assay: functional. As to conditions: in the assay text read “6.4 uM” for “10 uM”. A digest of the protocol: as §1
Assay [15] deals with CCRF-CEM. Nature of the assay: Cell cycle arrest in human CEM cells assessed as accumulation at S phase at 10 uM after 18 hrs by flow cytometry. The format is functional. As to conditions: in the assay text read “6.4 uM” for “10 uM”. A digest of the protocol: as §1
For assay [16], the system named is CCRF-CEM. The assay is described as follows: Cell cycle arrest in human CEM cells assessed as accumulation at S phase at 3.3 uM after 18 hrs by flow cytometry. Type of assay: functional. The essentials:
as §1

The subject of assay [17] is CCRF-CEM. Nature of the assay: Cell cycle arrest in human CEM cells assessed as accumulation at G2/M phase at 3.3 uM after 18 hrs by flow cytometry. The format is functional. The essentials: as §1
In assay [18] the test system is CCRF-CEM. The assay is described as follows: Induction of apoptosis in human CEM cells at 3.3 uM after 18 hrs by flow cytometry. Type of assay: functional. A digest of the protocol: as §2
The species entered for assay [19] is Bos taurus. The assay is described as follows: Inhibition of calf brain beta-tubulin polymerization at 3.3 uM after 30 mins by spectrophotometry. The essentials: as §3
The test system of assay [20] is CCRF-CEM. The assay is described as follows: Cell cycle arrest in human CEM cells assessed as accumulation at G0/G1 phase at 3.3 uM after 18 hrs by flow cytometry. Type of assay: functional. A digest of the protocol: as §1
Assay [21] relates to CCRF-CEM. The assay is described as follows: Cell cycle arrest in human CEM cells assessed as accumulation at S phase at 6.4 uM after 18 hrs by flow cytometry. Type of assay: functional. The conditions noted are these: in the assay text read “10 uM” for “6.4 uM”. The essentials:
as §1

Assay [22] has as its system CCRF-CEM. The assay is described as follows: Cell cycle arrest in human CEM cells assessed as accumulation at G2/M phase at 6.4 uM after 18 hrs by flow cytometry. Type of assay: functional. As to conditions: in the assay text read “10 uM” for “6.4 uM”. The essentials: as §1
Assay [23] deals with CCRF-CEM. The assay is described as follows: Induction of apoptosis in human CEM cells at 6.4 uM after 18 hrs by flow cytometry. The format is functional. As to conditions: in the assay text read “10 uM” for “6.4 uM”. The essentials: as §2
The species entered for assay [24] is Bos taurus. Nature of the assay: Inhibition of calf brain beta-tubulin polymerization at 10 uM after 30 mins by spectrophotometry. The essentials: as §3
Assay [25] relates to CCRF-CEM. Nature of the assay: Cell cycle arrest in human CEM cells assessed as accumulation at G0/G1 phase at 6.4 uM after 18 hrs by flow cytometry. The conditions noted are these: in the assay text read “10 uM” for “6.4 uM”. The format is functional. A digest of the protocol: as §1
Assay [26] deals with CCRF-CEM. The assay is described as follows: Cell cycle arrest in human CEM cells assessed as accumulation at G2/M phase at 3.2 uM after 18 hrs by flow cytometry. Type of assay: functional. A digest of the protocol:
as §1

For assay [27], the system named is CCRF-CEM. Nature of the assay: Induction of apoptosis in human CEM cells at 3.2 uM after 18 hrs by flow cytometry. The format is functional. A digest of the protocol: as §2
The test system of assay [28] is CCRF-CEM. The assay is described as follows: Cell cycle arrest in human CEM cells assessed as accumulation at G0/G1 phase at 3.2 uM after 18 hrs by flow cytometry. Type of assay: functional. The essentials: as §1
In assay [29] the test system is CCRF-CEM. Nature of the assay: Cell cycle arrest in human CEM cells assessed as accumulation at S phase at 3.2 uM after 18 hrs by flow cytometry. Type of assay: functional. The essentials: as §1

Activity calls are given as the source filed them. The rule behind the calls is not given here.

In the case of `O=C(CBr)NC(=O)Nc1cccc(NC(=O)CBr)c1`, the Activity in [1] was 13.2%; in [2], 24.8%; in [4], “Dose-dependent effect”; in [14] it was 48.3%; in [15], 13.7%. Besides, the inhibition result in assay [3] is “inactive”. For the same molecule, the IC50 (in general, the concentration that gives 50% inhibition) in assay [5] is 560 nM; in assay [6], 380 nM; in [7], 590 nM; in assay [8], 4.07 µM; in [9], 1280 nM; in assay [10] it was over 100 µM. Moreover, the IC50 turned out to be 510 nM in assay [11], 1990 nM in assay [12] and 2810 nM in [13].

`CC(=O)NC(=O)Nc1cccc(NC(=O)CBr)c1` displayed an IC50 in assay [5] of 3200 nM.

Consider `O=C(CBr)Nc1cccc(NC(=O)NCCCl)c1`, for which the IC50 in assay [5] is 770 nM.

In the case of `CC(=O)NC(=O)Nc1cccc(NC(=O)C(C)Br)c1` (centres undefined), the IC50 in assay [5] stood at 10600 nM.

In turn, `COc1cc(NC(=O)Nc2cccc(NC(=O)CBr)c2)cc(OC)c1OC` registered an IC50 in [5] of 1000 nM.

Regarding `O=C(CBr)Nc1cccc(NC(=O)Nc2ccccc2)c1`, in [5], the 50% inhibitory concentration (IC50) came to 860 nM.

Consider `O=CNC(=O)Nc1cccc(NC(=O)CBr)c1`, for which the Activity in assay [16] is listed as 12.9%; in [17], 2%; in assay [18], 52.6%; in assay [20], 33.5%. Moreover, in [19], the inhibition entry was “inactive”. This molecule also gave an IC50 in [5] of 850 nM.

`O=C(CCCl)NC(=O)Nc1cccc(NC(=O)CBr)c1` registered a half-inhibitory concentration (IC50) in assay [5] of 1900 nM.

For `CC(Br)C(=O)NC(=O)Nc1cccc(NC(=O)C(C)Br)c1` (centres undefined), the IC50 in assay [5] came to 1340 nM.

Regarding `O=C(CI)Nc1cccc(NC(=O)NCCCl)c1`, the Activity in assay [21] is 30.1%; in assay [22], 2.6%; in [23], 33.2%; in [25], 34.1%. In assay [24], the inhibition entry is “inactive”. The concentration for half-maximal inhibition (IC50) in [5] is 100 nM.

For `CC(Br)C(=O)Nc1cccc(NC(=O)NC(=O)CCCl)c1` (centres undefined), in assay [5], the IC50 came to 2050 nM.

In turn, `CC(Br)C(=O)Nc1cccc(NC(=O)NC=O)c1` (centres undefined) gave an IC50 in [5] of 10200 nM.

`NC(=O)NC(=O)c1cccc(NC(=O)CBr)c1`: in [5], half-maximal inhibition (IC50) was put at 725 nM.

Consider `CC(Br)C(=O)Nc1cccc(NC(=O)NCCCl)c1` (centres undefined), for which the concentration for half-maximal inhibition (IC50) in assay [5] came to 22700 nM.

As to `CC(Br)C(=O)Nc1cccc(C(=O)NC(N)=O)c1` (centres undefined), the Activity in assay [26] was 63.2%; in [27] it was 9.5%; in assay [28], 2%; in assay [29] it was 25.3%. In [5], this molecule returned a 50% inhibitory concentration (IC50) of 1470 nM.

`COc1cc(NC(=O)Nc2cccc(NC(=O)C(C)Br)c2)cc(OC)c1OC` (centres undefined) gave an IC50 in assay [5] of 3990 nM. That is a single-digit micromolar value.
